Measured values as given in ChEMBL document CHEMBL1157575, “Antitumor agents. 272. Structure-activity relationships and in vivo selective anti-breast cancer activity of novel neo-tanshinlactone analogues” (J Med Chem, 2010).
Converted amounts (≈) assume the structure as drawn.

Key:
ZR-75-1 [1] = assay: Growth inhibition of human ZR-75-1 cells after 72 hrs by SRB assay; assay type: functional; conditions: ZR-75-1, 72 h, read-out: ED50 (the source's name)
Method in brief: (§1)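 SRB assay. Cells were grown in RPMI-1640 with 10% FBS at 37 °C and 5% CO2, then seeded in 96-well plates. Compound was added from DMSO stock, followed by 72 h incubation. Cells were fixed with 10% TCA, stained with 0.4% SRB, solubilized in 10 mM Tris base, and read at 515 nm. ED50 is the concentration giving 50% reduction of net protein increase versus control; mean of at least three independent determinations.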

MDA-MB-231 = assay: Growth inhibition of human MDA-MB-231 cells after 72 hrs by SRB assay; assay type: functional; conditions: MDA-MB-231, 72 h, read-out: ED50 (the source's name); method in brief: as §1
MCF7 = assay: Growth inhibition of human MCF7 cells after 72 hrs by SRB assay; assay type: functional; conditions: MCF7, 72 h, read-out: ED50 (the source's name); method in brief: as §1
SK-BR-3 = assay: Growth inhibition of human SK-BR-3 cells after 72 hrs by SRB assay; assay type: functional; conditions: SK-BR-3, 72 h, read-out: ED50 (the source's name); method in brief: as §1
[2] = Cytotoxicity against human KBVIN cells after 72 hrs by SRB assay; assay type: functional; conditions: read-out: ED50 (the source's name); method in brief: as §1
DU-145 = assay: Cytotoxicity against human DU145 cells after 72 hrs by SRB assay; assay type: functional; conditions: DU-145, 72 h, read-out: ED50 (the source's name)
KB = assay: Cytotoxicity against human KB cells after 72 hrs by SRB assay; assay type: functional; conditions: read-out: ED50 (the source's name); method in brief: as §1
ZR-75-1 [3] = assay: Selectivity for ED50 for human ZR-75-1 to ED50 for human SK-BR-3; assay type: functional
Method in brief: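 SRB growth assay: ZR-75-1 and SK-BR-3 cells in RPMI-1640 with 10% FBS at 37 °C under 5% CO2, seeded in 96-well plates, compound added from DMSO stock, 72 h exposure, TCA fixation, SRB staining, absorbance at 515 nm. ED50 is 50% reduction of net protein increase, averaged from ≥3 independent runs; ratio of ZR-75-1 to SK-BR-3 ED50.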

A549 = assay: Cytotoxicity against human A549 cells after 72 hrs by SRB assay; assay type: functional; conditions: A549, 72 h, read-out: ED50 (the source's name)
[4] = Cytotoxicity against human MCF10A cells after 72 hrs by MTT assay; assay type: cell-based, MCF-10A; conditions: read-out: ED50
Method in brief: (§2)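 MTT assay. Cells were seeded at 5000/well in recommended growth medium and incubated overnight. Compound was added in DMSO, followed by 72 h at 37 °C in 5% CO2. MTT reagent was added for 2 h and formazan was read at OD 570 nm. Values were interpolated ED50; data are from replicates in a single experiment.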

[5] = molecular target: Casein kinase II subunit alpha (Homo sapiens) (UniProt P68400); assay: Inhibition of human recombinant CK2alpha1 expressed in Sf9 cells at 10 uM
Casein kinase II subunit alpha (Homo sapiens), sequence (P68400 whole entry, looked up): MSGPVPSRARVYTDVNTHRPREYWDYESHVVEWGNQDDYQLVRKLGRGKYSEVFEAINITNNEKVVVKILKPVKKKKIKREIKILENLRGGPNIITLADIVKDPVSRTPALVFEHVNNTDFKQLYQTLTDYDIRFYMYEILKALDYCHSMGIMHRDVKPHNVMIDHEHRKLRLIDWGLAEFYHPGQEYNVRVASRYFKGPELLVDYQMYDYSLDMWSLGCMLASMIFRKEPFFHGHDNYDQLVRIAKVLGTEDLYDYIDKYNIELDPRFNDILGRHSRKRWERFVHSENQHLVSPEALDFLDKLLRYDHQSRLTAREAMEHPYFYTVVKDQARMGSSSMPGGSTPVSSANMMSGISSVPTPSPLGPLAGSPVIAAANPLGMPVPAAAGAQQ

ZR-75-1 [6] = assay: Antitumor activity against human ZR-75-1 cells xenografted in athymic nude mouse SCID assessed as mean time to end point at 10 mg/kg, ip administered in QOD schedule; assay type: functional; conditions: route intraperitoneal
Method in brief: (§3)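 Female SCID mice, 5 weeks old, 20-24 g, implanted s.c. in the right flank with 1 × 10^7 ZR-75-1 cells in PBS. Tumors were caliper-measured, with volume = w² × l/2. Dosing was i.p. in vehicle (4% benzyl alcohol/6% cremophor/90% D5W); vehicle controls were given qod to end. TTE is the mean time to endpoint. %TGD = (T−C)/C × 100. Logrank test, P ≤ 0.05.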

[7] = Cytotoxicity against human 184A1 cells after 72 hrs by MTT assay; assay type: cell-based; conditions: read-out: ED50; method in brief: as §2
[8] = molecular target: RAC-alpha serine/threonine-protein kinase (Homo sapiens) (UniProt P31749); assay: Inhibition of human recombinant AKT1 expressed in Sf21 cells at 10 uM
RAC-alpha serine/threonine-protein kinase (Homo sapiens), sequence (P31749 whole entry): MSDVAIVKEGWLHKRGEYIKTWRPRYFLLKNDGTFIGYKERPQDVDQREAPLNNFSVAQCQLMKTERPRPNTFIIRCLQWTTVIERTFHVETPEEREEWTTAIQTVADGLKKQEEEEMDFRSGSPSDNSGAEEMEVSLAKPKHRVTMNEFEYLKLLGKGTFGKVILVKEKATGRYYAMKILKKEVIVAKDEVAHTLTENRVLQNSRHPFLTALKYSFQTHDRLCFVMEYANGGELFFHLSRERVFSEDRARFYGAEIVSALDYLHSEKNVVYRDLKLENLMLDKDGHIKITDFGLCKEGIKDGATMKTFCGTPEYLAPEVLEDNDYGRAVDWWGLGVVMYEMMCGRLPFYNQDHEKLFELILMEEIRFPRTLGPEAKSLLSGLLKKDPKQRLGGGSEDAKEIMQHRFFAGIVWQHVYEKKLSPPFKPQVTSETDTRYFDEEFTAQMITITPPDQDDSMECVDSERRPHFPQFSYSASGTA

ZR-75-1 [9] = assay: Antitumor activity against human ZR-75-1 cells xenografted in athymic nude mouse SCID assessed as tumor growth delay at 10 mg/kg, ip administered in QOD schedule; assay type: functional; conditions: route intraperitoneal; method in brief: as §3
[10] = molecular target: Tyrosine-protein kinase ABL1 (Mus musculus) (UniProt P00520); assay: Inhibition of mouse recombinant ABL expressed in Escherichia coli at 10 uM
Tyrosine-protein kinase ABL1 (Mus musculus), sequence (P00520 whole entry): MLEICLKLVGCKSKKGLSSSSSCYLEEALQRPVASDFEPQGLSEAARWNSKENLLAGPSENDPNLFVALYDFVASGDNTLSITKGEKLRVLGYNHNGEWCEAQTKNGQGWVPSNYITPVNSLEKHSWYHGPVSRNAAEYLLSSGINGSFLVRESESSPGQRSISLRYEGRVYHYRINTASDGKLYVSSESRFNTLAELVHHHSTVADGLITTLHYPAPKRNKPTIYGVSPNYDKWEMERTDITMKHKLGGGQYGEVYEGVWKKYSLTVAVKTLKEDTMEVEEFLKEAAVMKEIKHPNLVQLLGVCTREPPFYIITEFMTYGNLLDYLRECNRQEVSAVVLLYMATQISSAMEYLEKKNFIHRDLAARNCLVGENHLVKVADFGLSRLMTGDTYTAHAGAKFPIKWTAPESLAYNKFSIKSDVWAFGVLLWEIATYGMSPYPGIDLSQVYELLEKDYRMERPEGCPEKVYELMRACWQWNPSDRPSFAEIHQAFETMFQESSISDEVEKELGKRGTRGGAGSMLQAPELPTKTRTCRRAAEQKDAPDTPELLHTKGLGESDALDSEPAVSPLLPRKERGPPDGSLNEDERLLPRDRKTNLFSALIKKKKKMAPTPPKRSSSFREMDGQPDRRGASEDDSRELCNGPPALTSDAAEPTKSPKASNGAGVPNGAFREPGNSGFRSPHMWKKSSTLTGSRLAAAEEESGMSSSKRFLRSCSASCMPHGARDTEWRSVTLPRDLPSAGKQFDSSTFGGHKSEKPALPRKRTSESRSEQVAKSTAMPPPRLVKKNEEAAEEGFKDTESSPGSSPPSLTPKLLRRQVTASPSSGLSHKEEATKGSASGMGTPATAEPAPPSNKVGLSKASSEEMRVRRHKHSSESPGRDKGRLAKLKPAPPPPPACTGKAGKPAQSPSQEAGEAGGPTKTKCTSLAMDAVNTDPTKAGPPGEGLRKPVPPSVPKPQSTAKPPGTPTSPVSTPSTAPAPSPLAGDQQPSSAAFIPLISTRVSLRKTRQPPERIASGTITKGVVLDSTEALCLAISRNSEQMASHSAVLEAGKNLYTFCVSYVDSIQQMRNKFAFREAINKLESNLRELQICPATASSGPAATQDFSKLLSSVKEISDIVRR

ZR-75-1 [11] = assay: Antitumor activity against human ZR-75-1 cells xenografted in athymic nude mouse SCID assessed as tumor growth delay at 20 mg/kg, ip administered in Q4D X 5 schedule; assay type: functional; conditions: route intraperitoneal; method in brief: as §3
ZR-75-1 [12] = assay: Antitumor activity against human ZR-75-1 cells xenografted in athymic nude mouse SCID assessed as mean time to end point at 20 mg/kg, ip administered in Q4D X 5 schedule; assay type: functional; conditions: route intraperitoneal; method in brief: as §3

SMILES	EC50 (ZR-75-1 [1])	EC50 (MDA-MB-231)	EC50 (MCF7)	EC50 (SK-BR-3)	EC50 (KB)	other results
Cc1cccc2c1ccc1c3occ(C)c3c(=O)oc21	0.3 µg/mL (≈ 1.14 µM)	10 µg/mL (≈ 37.8 µM)	0.6 µg/mL (≈ 2.27 µM)	0.2 µg/mL (≈ 0.757 µM)		
CCc1cccc2c1ccc1c3c(c(=O)oc12)C(C)CO3 (centres undefined)				5.1 µg/mL (≈ 18.2 µM)		
Cc1coc2c1c(=O)sc1c3ccccc3ccc21			> 20 µg/mL	12 µg/mL (≈ 45.1 µM)		
CCc1coc2c1c(=O)oc1c3cccc(C)c3ccc21			7.5 µg/mL (≈ 26.9 µM)	11 µg/mL (≈ 39.5 µM)		
Cc1coc2c1c(=O)oc1c3ccccc3n(C)c(=O)c21			11 µg/mL (≈ 39.1 µM)	12 µg/mL (≈ 42.7 µM)		
CC(=O)Oc1cccc2c1ccc1c3occ(C)c3c(=O)oc21			6 µg/mL (≈ 19.5 µM)	5.7 µg/mL (≈ 18.5 µM)		
CCCn1c(=O)c2c3occ(C)c3c(=O)oc2c2ccccc21			> 20 µg/mL	15 µg/mL (≈ 48.5 µM)		
Cc1coc2c1c(=S)oc1c3ccccc3ccc21			> 20 µg/mL	> 20 µg/mL		
Cc1coc2c1c(=O)oc1c3ccccc3ccc21	4 µg/mL (≈ 16 µM)		4 µg/mL (≈ 16 µM)	1 µg/mL (≈ 4 µM)		
Cc1ccc2c(=O)oc3c4ccccc4ccc3c2c1				> 20 µg/mL		
COc1cccc2c1ccc1c3occ(C)c3c(=O)oc21	0.1 µg/mL (≈ 0.357 µM)	6.4 µg/mL (≈ 22.8 µM)	2.3 µg/mL (≈ 8.21 µM)	0.2 µg/mL (≈ 0.714 µM)	13 µg/mL (≈ 46.4 µM)	EC50 [2]: 12 µg/mL (≈ 42.8 µM); EC50 (DU-145): 14 µg/mL (≈ 50 µM)
Cc1coc2c1c(=O)oc1c3cccc(C(C)C)c3ccc21	0.2 µg/mL (≈ 0.684 µM)	> 10 µg/mL	1.4 µg/mL (≈ 4.79 µM)	2 µg/mL (≈ 6.84 µM)	11 µg/mL (≈ 37.6 µM)	EC50 [2]: 7.3 µg/mL (≈ 25 µM); Ratio ED50 (ZR-75-1 [3]): 10
CCc1cccc2c1ccc1c3oc(C)c(C)c3c(=O)oc21			8 µg/mL (≈ 27.4 µM)	9.8 µg/mL (≈ 33.5 µM)		
Cc1oc2c(c1C)c(=O)oc1c3ccccc3ccc21			> 20 µg/mL	6.9 µg/mL (≈ 26.1 µM)		
Cc1coc2c1c(=O)oc1c3cccc(OCCN(C)C)c3ccc21			5 µg/mL (≈ 14.8 µM)	5.8 µg/mL (≈ 17.2 µM)		
CCc1cccc2c1ccc1c3oc(C)cc3c(=O)oc21	2.2 µg/mL (≈ 7.9 µM)	9.6 µg/mL (≈ 34.5 µM)	> 20 µg/mL	2.1 µg/mL (≈ 7.55 µM)	14 µg/mL (≈ 50.3 µM)	EC50 [2]: 13 µg/mL (≈ 46.7 µM); EC50 (A549): 12 µg/mL (≈ 43.1 µM)

SMILES	EC50 (ZR-75-1 [1])	EC50 (MDA-MB-231)	EC50 (MCF7)	EC50 (SK-BR-3)	EC50 (KB)	other results
CCc1coc2c1c(=O)oc1c3ccccc3ccc21	2.3 µg/mL (≈ 8.7 µM)	> 10 µg/mL	2.5 µg/mL (≈ 9.46 µM)	1.8 µg/mL (≈ 6.81 µM)	7.5 µg/mL (≈ 28.4 µM)	EC50 [2]: 6.6 µg/mL (≈ 25 µM); EC50 (A549): 8.2 µg/mL (≈ 31 µM); EC50 (DU-145): 8.7 µg/mL (≈ 32.9 µM)
COc1ccc(-c2coc3c2c(=O)oc2c4ccccc4ccc32)cc1				5.8 µg/mL (≈ 16.9 µM)		
CCc1cccc2c1ccc1c3occ(C)c3c(=S)oc21			> 20 µg/mL	16 µg/mL (≈ 54.4 µM)		
CCc1cccc2c1ccc1c3occ(C)c3/c(=N/O)oc21			> 20 µg/mL	19 µg/mL (≈ 64.8 µM)		
Cc1coc2c1c(=O)oc1c3cccc(C(C)Br)c3ccc21 (centres undefined)	0.1 µg/mL (≈ 0.28 µM)	14 µg/mL (≈ 39.2 µM)		0.1 µg/mL (≈ 0.28 µM)	13 µg/mL (≈ 36.4 µM)	EC50 [2]: > 20 µg/mL; EC50 (A549): > 20 µg/mL; EC50 (DU-145): 18 µg/mL (≈ 50.4 µM)
CCc1cccc2c1ccc1c3occ(CC)c3c(=O)oc21	0.6 µg/mL (≈ 2.05 µM)	> 10 µg/mL	1.3 µg/mL (≈ 4.45 µM)	1.5 µg/mL (≈ 5.13 µM)	12 µg/mL (≈ 41 µM)	EC50 [2]: 15 µg/mL (≈ 51.3 µM); EC50 (A549): 18 µg/mL (≈ 61.6 µM); EC50 (DU-145): 16 µg/mL (≈ 54.7 µM)
Cc1coc2c1c(=O)oc1c3cccc(O)c3ccc21			15 µg/mL (≈ 56.3 µM)	5 µg/mL (≈ 18.8 µM)		
CCc1cccc2c1ccc1c3occ(C)c3c(=O)oc21	0.1 µg/mL (≈ 0.359 µM)	8.8 µg/mL (≈ 31.6 µM)	0.2 µg/mL (≈ 0.719 µM)	0.1 µg/mL (≈ 0.359 µM)	13 µg/mL (≈ 46.7 µM)	CC50 at 72 h [4]: 2.7 µg/mL (≈ 9.7 µM); inhibition [5]: 99%; Activity (ZR-75-1 [6]): 29.5 days; EC50 (A549): 11 µg/mL (≈ 39.5 µM); EC50 (DU-145): 16 µg/mL (≈ 57.5 µM); CC50 at 72 h [7]: 4.4 µg/mL (≈ 15.8 µM); inhibition [8]: 93%; Activity (ZR-75-1 [9]): 95%; inhibition [10]: 93%
CCc1cccc2c1ccc1c3occ(-c4ccc(OC)cc4)c3c(=O)oc21			> 20 µg/mL	> 20 µg/mL		
Cc1coc2c1c(=O)[nH]c1c3ccccc3ccc12				4.4 µg/mL (≈ 17.7 µM)		
Cc1coc2c1c(=O)oc1c3cccc(F)c3ccc21	0.8 µg/mL (≈ 2.98 µM)	> 10 µg/mL	4.5 µg/mL (≈ 16.8 µM)	1.1 µg/mL (≈ 4.1 µM)	13 µg/mL (≈ 48.5 µM)	EC50 [2]: 15 µg/mL (≈ 55.9 µM); EC50 (A549): 14 µg/mL (≈ 52.2 µM); EC50 (DU-145): 18 µg/mL (≈ 67.1 µM)
CCOc1cccc2c1ccc1c3occ(C)c3c(=O)oc21	1.9 µg/mL (≈ 6.46 µM)	9.8 µg/mL (≈ 33.3 µM)	> 20 µg/mL	2.5 µg/mL (≈ 8.49 µM)	3.7 µg/mL (≈ 12.6 µM)	EC50 [2]: 5.3 µg/mL (≈ 18 µM); EC50 (A549): 3.5 µg/mL (≈ 11.9 µM); EC50 (DU-145): 4.7 µg/mL (≈ 16 µM)
CC1COc2c1c(=O)oc1c2ccc2ccccc21 (centres undefined)				14 µg/mL (≈ 55.5 µM)		
Cc1cc2c(=O)oc3c4ccccc4ccc3c2o1			> 20 µg/mL	12 µg/mL (≈ 48 µM)		
CC(=O)O[C@H]1C(=O)[C@@]2(C)[C@H]([C@H](OC(=O)c3ccccc3)[C@]3(O)C[C@H](OC(=O)[C@H](O)[C@@H](NC(=O)c4ccccc4)c4ccccc4)C(C)=C1C3(C)C)[C@]1(OC(C)=O)CO[C@@H]1C[C@@H]2O [PACLITAXEL]						Activity (ZR-75-1 [11]): 132%; Activity (ZR-75-1 [12]): 35 days
CCCc1cccc2c1ccc1c3occ(C)c3c(=O)oc21	0.3 µg/mL (≈ 1.03 µM)	> 10 µg/mL	1.2 µg/mL (≈ 4.1 µM)	0.1 µg/mL (≈ 0.342 µM)	12 µg/mL (≈ 41 µM)	EC50 [2]: 11 µg/mL (≈ 37.6 µM); EC50 (DU-145): 15 µg/mL (≈ 51.3 µM); Ratio ED50 (ZR-75-1 [3]): 3
